In brackets after ≈: the same amount, converted by molar mass.
Experiments:
[1] = system: Bacillus subtilis; experiment: Antibacterial activity against Bacillus subtilis ATCC 6633 assessed as diameter of inhibition zone by CLSI based disc-diffusion method; type: functional
How it was run: (§1)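 Strains were stored at −80 °C, then subcultured twice on tryptic soy agar for 24–48 h at 30 °C before the disc-diffusion test. The result was recorded as the inhibition-zone diameter.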

[2] = system: Enterococcus faecalis; experiment: Antibacterial activity against Enterococcus faecalis ATCC 29212 assessed as diameter of inhibition zone by CLSI based disc-diffusion method; type: functional; how it was run: as §1
[3] = system: Staphylococcus epidermidis; experiment: Antibacterial activity against Staphylococcus epidermidis ATCC 12228 assessed as diameter of inhibition zone by CLSI based disc-diffusion method; type: functional; how it was run: as §1
[4] = system: Staphylococcus aureus; experiment: Antibacterial activity against methicillin-resistant Staphylococcus aureus ATCC 43300 assessed as diameter of inhibition zone by CLSI based disc-diffusion method; type: functional
How it was run: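 Disc-diffusion on standard strain subcultured twice on tryptic soy agar (24–48 h, 30 °C) after storage at −80 °C; inhibition zone diameter read; linezolid disc (0.03 mg) as reference.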

[5] = system: Enterococcus faecium; experiment: Antibacterial activity against Enterococcus faecium ATCC 6057 assessed as diameter of inhibition zone by CLSI based disc-diffusion method; type: functional; how it was run: as §1
[6] = system: Candida albicans; experiment: Antifungal activity against Candida albicans ATCC 90028 assessed as fungal growth inhibition by broth-microdilution method; type: functional
How it was run: (§2)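 Yeasts were stored at −80 °C and subcultured twice on Sabouraud dextrose agar (24–48 h, 30 °C) to confirm viability. Growth inhibition was then measured as MIC by broth microdilution.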

[7] = system: Pichia kudriavzevii; experiment: Antifungal activity against Candida krusei ATCC 6258 assessed as fungal growth inhibition by broth-microdilution method; type: functional; how it was run: as §2
[8] = system: Candida parapsilosis; experiment: Antifungal activity against Candida parapsilosis ATCC 22019 assessed as fungal growth inhibition by broth-microdilution method; type: functional; conditions: Lodderomyces parapsilosis; how it was run: as §2
[9] = system: Candida tropicalis; experiment: Antifungal activity against Candida tropicalis ATCC 750 assessed as fungal growth inhibition by broth-microdilution method; type: functional; how it was run: as §2
[10] = system: Candida tropicalis; experiment: Antifungal activity against Candida tropicalis IBA 171 assessed as fungal growth inhibition by broth-microdilution method; type: functional; how it was run: as §2
[11] = system: Meyerozyma guilliermondii; experiment: Antifungal activity against Candida guilliermondii IBA 155 assessed as fungal growth inhibition by broth-microdilution method; type: functional; how it was run: as §2
[12] = system: Saccharomyces cerevisiae; experiment: Antifungal activity against Saccharomyces cerevisiae ATCC 9763 assessed as fungal growth inhibition by broth-microdilution method; type: functional; how it was run: as §2
[13] = Selectivity ratio of IC50 for cytotoxicity against human MRC5 cells assessed as inhibition of cell growth to MIC for antibacterial activity against methicillin-resistant Staphylococcus aureus ATCC 43300 assessed as inhibition of microbial growth; type: toxicity, cell-based
[14] = Selectivity ratio of IC50 for cytotoxicity against human MRC5 cells assessed as inhibition of cell growth to MIC for antibacterial activity against methicillin-resistant Staphylococcus aureus NMI 664 K assessed as inhibition of microbial growth by broth-microdilution method; type: toxicity, cell-based
[15] = Selectivity ratio of IC50 for cytotoxicity against human MRC5 cells assessed as inhibition of cell growth to MIC for antibacterial activity against methicillin-resistant Staphylococcus aureus NMI 1576 K assessed as inhibition of microbial growth by broth-microdilution method; type: toxicity, cell-based
[16] = Selectivity ratio of IC50 for cytotoxicity against human MRC5 cells assessed as inhibition of cell growth to MIC for antibacterial activity against methicillin-resistant Staphylococcus aureus NMI 1712 K assessed as inhibition of microbial growth by broth-microdilution method; type: toxicity, cell-based
[17] = Selectivity ratio of IC50 for cytotoxicity against human MRC5 cells assessed as inhibition of cell growth to MIC for antibacterial activity against methicillin-resistant Staphylococcus aureus NMI 1991 K assessed as inhibition of microbial growth by broth-microdilution method; type: toxicity, cell-based
[18] = Selectivity ratio of IC50 for cytotoxicity against human MRC5 cells assessed as inhibition of cell growth to MIC for antibacterial activity against methicillin-resistant Staphylococcus aureus NMI 2541 K assessed as inhibition of microbial growth by broth-microdilution method; type: toxicity, cell-based
[19] = system: Escherichia coli; experiment: Antibacterial activity against Escherichia coli ATCC 25922 assessed as inhibition of cell growth by broth-microdilution method; type: functional
How it was run: (§3)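 Strains were held at −80 °C and subcultured twice on tryptic soy agar for 24–48 h at 30 °C. MIC was read by CLSI broth microdilution in Mueller–Hinton II broth, with and without the efflux-pump inhibitor PAβN (20 µg mL⁻¹). Both sets contained 1 mM MgSO₄. A ≥4-fold MIC drop with PAβN was taken as significant.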

[20] = system: Klebsiella pneumoniae; experiment: Antibacterial activity against Klebsiella pneumoniae ATCC 13883 assessed as inhibition of cell growth by broth-microdilution method; type: functional; how it was run: as §3
[21] = system: Proteus mirabilis; experiment: Antibacterial activity against Proteus mirabilis ATCC 12453 assessed as inhibition of cell growth by broth-microdilution method; type: functional; how it was run: as §3
[22] = system: Enterobacter cloacae; experiment: Antibacterial activity against Enterobacter cloacae DSM 6234 assessed as inhibition of cell growth by broth-microdilution method; type: functional; how it was run: as §3
[23] = system: Serratia marcescens; experiment: Antibacterial activity against Serratia marcescens ATCC 13880 assessed as inhibition of cell growth by broth-microdilution method; type: functional; how it was run: as §3
[24] = system: Acinetobacter baumannii; experiment: Antibacterial activity against Acinetobacter baumannii ATCC 19606 assessed as inhibition of cell growth by broth-microdilution method; type: functional; how it was run: as §3
[25] = system: Pseudomonas aeruginosa; experiment: Antibacterial activity against Pseudomonas aeruginosa ATCC […] assessed as inhibition of cell growth by broth-microdilution method; type: functional; how it was run: as §3
[26] = system: Stenotrophomonas maltophilia; experiment: Antibacterial activity against Stenotrophomonas maltophilia ATCC 12714 assessed as inhibition of cell growth by broth-microdilution method; type: functional; how it was run: as §3
[27] = system: Stenotrophomonas maltophilia; experiment: Antibacterial activity against Stenotrophomonas maltophilia ATCC 13637 assessed as inhibition of cell growth by broth-microdilution method; type: functional; how it was run: as §3
[28] = system: Burkholderia cepacia; experiment: Antibacterial activity against Burkholderia cepacia ATCC 25416 assessed as inhibition of cell growth by broth-microdilution method; type: functional

| Structure (SMILES) | diameter of the inhibition zone (DIZ) [1] [mm] | diameter of the inhibition zone (DIZ) [2] [mm] | diameter of the inhibition zone (DIZ) [3] [mm] | diameter of the inhibition zone (DIZ) [4] [mm] | diameter of the inhibition zone (DIZ) [5] [mm] | selectivity ratio [13] | selectivity ratio [14] | selectivity ratio [15] | selectivity ratio [16] | selectivity ratio [17] | selectivity ratio [18] | also measured |
| --- | --- | --- | --- | --- | --- | --- | --- | --- | --- | --- | --- | --- |
| C[Si]1(C)OB(O)c2cc(F)c(SCCC(=O)Nc3ncccn3)c(F)c21 | 15 | 13 | 11 | 12 |  |  |  |  |  |  |  |  |
| C[Si]1(C)OB(O)c2ccc(SC3CC(=O)N(c4ccc(F)cc4)C3=O)c(F)c21 (configuration not stated) |  | 20 | 21 | 21 | 22 | 5.8 |  |  |  |  |  | MIC [6]: > 12.5 µg/mL; MIC [7]: > 12.5 µg/mL; MIC [8]: > 12.5 µg/mL; MIC [9]: > 12.5 µg/mL; MIC [10]: > 12.5 µg/mL; MIC [11]: > 12.5 µg/mL; MIC [12]: 6.25 µg/mL (≈ 14.9 µM) |
| C[Si]1(C)OB(O)c2cc(F)c(S(=O)(=O)N3CCOCC3)c(F)c21 | 12 |  |  |  |  |  |  |  |  |  |  |  |
| C[Si]1(C)OB(O)c2cc(F)c(SC3CC(=O)N(c4ccc(F)cc4)C3=O)c(F)c21 (configuration not stated) |  |  |  | 24 |  | 2.7 |  |  |  |  |  | MIC [6]: > 12.5 µg/mL; MIC [7]: > 12.5 µg/mL; MIC [8]: > 12.5 µg/mL; MIC [9]: > 12.5 µg/mL; MIC [10]: > 12.5 µg/mL; MIC [11]: > 12.5 µg/mL; MIC [12]: 6.25 µg/mL (≈ 14.3 µM) |
| C[Si]1(C)OB(O)c2cc(F)c(SCCC(=O)N3CCOCC3)c(F)c21 | 14 |  | 19 |  |  |  |  |  |  |  |  |  |
| CC(=O)CSc1ccc2c(c1F)[Si](C)(C)OB2O | 24 | 16 | 23 |  |  | > 32 | > 32 | > 32 | > 32 | > 32 | > 32 |  |
| C[Si]1(C)OB(O)c2cc(F)c(S(=O)(=O)Nc3ccc(F)cc3)c(F)c21 |  |  | 19 | 16 |  | 0.7 |  |  |  |  |  |  |
| C[Si]1(C)OB(O)c2ccc(SC3CC(=O)NC3=O)c(F)c21 (configuration not stated) | 24 |  |  | 22 |  |  |  |  |  |  |  | MIC [19]: > 25 µg/mL; MIC [20]: > 25 µg/mL; MIC [21]: > 25 µg/mL; MIC [22]: > 25 µg/mL; MIC [23]: > 25 µg/mL; MIC [24]: > 25 µg/mL; MIC [25]: > 25 µg/mL; MIC [26]: > 25 µg/mL; MIC [27]: > 25 µg/mL; MIC [28]: > 25 µg/mL |
| C[Si]1(C)OB(O)c2cc(F)c(SCCS(=O)(=O)c3ccccc3)c(F)c21 |  | 14 |  | 28 | 15 | 19.5 | 19.5 | 19.5 | 19.5 | 19.5 | 19.5 |  |
| C[Si]1(C)OB(O)c2ccc(SC(=O)c3ccc(C(F)(F)F)cc3)c(F)c21 | 15 |  | 16 |  | 12 | 8.9 | 8.9 | 4.5 | 8.9 | 4.5 | 8.9 | MIC [6]: > 12.5 µg/mL; MIC [7]: > 12.5 µg/mL; MIC [8]: > 12.5 µg/mL; MIC [9]: > 12.5 µg/mL; MIC [10]: > 12.5 µg/mL; MIC [11]: > 12.5 µg/mL; MIC [12]: 6.25 µg/mL (≈ 15.6 µM) |
| C[Si]1(C)OB(O)c2cc(F)c(S(=O)(=O)Cl)c(F)c21 | 15 |  | 13 |  |  |  |  |  |  |  |  |  |
| C[Si]1(C)OB(O)c2ccc(SCC(=O)c3ccccc3)c(F)c21 |  | 17 |  |  | 17 | 40.4 | 40.4 | 40.4 | 40.4 | 80.8 | 80.8 |  |
